Assay results: ChEMBL document CHEMBL1817610, “Synthesis and SAR requirements of adamantane-colchicine conjugates with both microtubule depolymerizing and tubulin clustering activities” (Bioorg Med Chem, 2011)
Activity calls are given as the source filed them. No cut-off for these calls is given here.

Assays:
A549 [1] = experiment: Cytotoxicity against human A549 cells after 24 hrs by MTT assay; format: functional, cell-based; details: A549, 24 h
How it was run: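 A549 cells kept in DMEM with 10% FBS and 1% penicillin/streptomycin at 37 °C, 5% CO2, then seeded at 3 × 10³ per well. Exposure 24 h to test agents at 1–12000 nM (DMSO stocks; 0.4% DMSO negative control), 8 wells per concentration. Surviving cells counted by colorimetric MTT (5 mg/mL in PBS). EC50 averaged over three to six experiments.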

A549 [2] = experiment: Effect on microtubule network in human A549 cells assessed as microtubule depolymerization and tubulin clustering at 1 uM after 8 hrs by immunofluorescence microscopic analysis; format: functional, cell-based
How it was run: (§1)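 A549 cells grown on 11 mm glass coverslips at 2 × 10⁴ cells each. Exposure to compounds at 1 and 5 µM for 8 h at 37 °C, 5% CO2, with 0.5% DMSO as negative control. Cells fixed in 4% paraformaldehyde and stained with mouse monoclonal anti-α-tubulin, then Alexa Fluor488 goat anti-mouse IgG (1:200). Fluorescence microscopy, effect scored semi-quantitatively by '+' grades.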

A549 (Homo sapiens) = experiment: Effect on microtubule network in human A549 cells assessed as tubulin clustering formation after 8 hrs by immunofluorescence microscopic analysis
A549 [3] = experiment: Effect on microtubule network in human A549 cells assessed as microtubule depolymerization at 1 uM after 8 hrs by immunofluorescence microscopic analysis; format: functional, cell-based; how it was run: as §1
A549 [4] = experiment: Effect on microtubule network in human A549 cells assessed as microtubule binding at 1 uM after 8 hrs by immunofluorescence microscopic analysis; format: functional, cell-based
A549 [5] = experiment: Effect on microtubule network in human A549 cells assessed as microtubule depolymerization and tubulin clustering at 5 uM after 8 hrs by immunofluorescence microscopic analysis; format: functional, cell-based; how it was run: as §1
Bos taurus = organism: Bos taurus; experiment: Inhibition of bovine brain tubulin polymerization after 1 hr
How it was run: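 Purified bovine brain tubulin polymerized with 10% DMSO present and test agent at 10 µM. Incubation 1 h, then preparations examined by Allen video-enhanced microscopy.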

| SMILES | EC50 (A549 [1]) [nM] | Activity (A549 [2]) | further results |
| --- | --- | --- | --- |
| COc1cc2c(c(OC)c1OC)-c1ccc(OC)c(=O)cc1[C@@H](NC(=O)CCCC(=O)OC1C3CC4CC1CC(OC(=O)[C@H](O)[C@@H](NC(=O)OC(C)(C)C)c1ccccc1)(C4)C3)CC2 (mixture of isomers) | 220 | – | – |
| COc1cc2c(c(OC)c1OC)-c1ccc(OC)c(=O)cc1[C@@H](NC(=O)CCCCCCC(=O)OC1C3CC4CC1CC(OC(=O)[C@H](O)[C@@H](NC(=O)OC(C)(C)C)c1ccccc1)(C4)C3)CC2 (mixture of isomers) | 2 | Active | – |
| COc1cc2c(c(OC)c1OC)-c1ccc(OC)c(=O)cc1[C@@H](NC(=O)CCCCCC(=O)OC1C3CC4CC(C3)CC1C4)CC2 (stereo not given in full) | 6 | Active | Activity (A549 (Homo sapiens)): Active |
| COc1cc2c(c(OC)c1OC)-c1ccc(OC)c(=O)cc1[C@@H](NC(=O)CCCCCC(=O)Oc1ccccc1)CC2 | 5700 | – | Activity (A549 [3]): Active |
| CC(=O)O[C@H]1C(=O)[C@@]2(C)[C@H]([C@H](OC(=O)c3ccccc3)[C@]3(O)C[C@H](OC(=O)[C@H](O)[C@@H](NC(=O)c4ccccc4)c4ccccc4)C(C)=C1C3(C)C)[C@]1(OC(C)=O)CO[C@@H]1C[C@@H]2O [PACLITAXEL] | 4.6 | – | Activity (A549 [4]): Active |
| COc1cc2c(c(OC)c1OC)-c1ccc(OC)c(=O)cc1[C@@H](NC(=O)CCCCCC(=O)OC1CCCCC1)CC2 | 4.8 | Active | – |
| COC(=O)CCCCCC(=O)N[C@H]1CCc2cc(OC)c(OC)c(OC)c2-c2ccc(OC)c(=O)cc21 | 32 | – | Activity (A549 [3]): Active |
| COc1cc2c(c(OC)c1OC)-c1ccc(OC)c(=O)cc1[C@@H](NC(=O)CCCCCCC(=O)OC1C3CC4CC(C3)CC1C4)CC2 (stereo not given in full) | 5 | Active | – |
| COc1cc2c(c(OC)c1OC)-c1ccc(OC)c(=O)cc1[C@@H](NC(=O)CCCCCC(=O)OC(C)C)CC2 | 30 | Active | – |
| COc1cc2c(c(OC)c1OC)-c1ccc(OC)c(=O)cc1[C@@H](NC(=O)CCCC(=O)OC1C3CC4CC(C3)CC1C4)CC2 (stereo not given in full) | 200 | – | Activity (A549 [3]): Active |
| COc1cc2c(c(OC)c1OC)-c1ccc(OC)c(=O)cc1[C@@H](NC(=O)CCCCC(=O)OC1C3CC4CC(C3)CC1C4)CC2 (stereo not given in full) | 830 | Active | – |
| COc1cc2c(c(OC)c1OC)-c1ccc(OC)c(=O)cc1[C@@H](NC(=O)CCCCCCCCCCCOC(=O)[C@H](O)[C@@H](NC(=O)OC(C)(C)C)c1ccccc1)CC2 | 41 | Active | – |
| COc1cc2c(c(OC)c1OC)-c1ccc(OC)c(=O)cc1[C@@H](NC(=O)CCCCCCCC(=O)OC13CC4CC(CC(C4)C1)C3)CC2 | 29 | – | – |
| COc1cc2c(c(OC)c1OC)-c1ccc(OC)c(=O)cc1[C@@H](NC(=O)CCCCCCCC(=O)OC1C3CC4CC(C3)CC1C4)CC2 (stereo not given in full) | 3800 | Active | – |
| COc1cc2c(c(OC)c1OC)-c1ccc(OC)c(=O)cc1[C@@H](NC(=O)CCCCCC(=O)OC1C3CC4CC1CC(OC(=O)[C@H](O)[C@@H](NC(=O)OC(C)(C)C)c1ccccc1)(C4)C3)CC2 (mixture of isomers) | 73 | Active | Activity (A549 [5]): Active; inhibition (Bos taurus): Active |
| COc1cc2c(c(OC)c1OC)-c1ccc(OC)c(=O)cc1[C@@H](NC(C)=O)CC2 [COLCHICINE] | 27 | – | Activity (A549 [3]): Active |
| COc1cc2c(c(OC)c1OC)-c1ccc(OC)c(=O)cc1[C@@H](NC(=O)CCCCCC(=O)OC13CC4CC(CC(C4)C1)C3)CC2 | 11 | Active | – |
